Laboratory results: the RNAGym collection of RNA variant scans (doi:10.1038/nmeth.2970)

B1: NELF-E aptamer (parent)
chain: CCCAACGACUGCCGAGCGAGAUUACGCUUGAGCGCCCCACUGAGGAUGCCCACGGGCGAUUGGGGCACGG

Variants of: B1
Experiment: HiTS-RAP
Details: with NELF-E (Drosophila)
Outline: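 Kd came from weighted Hill fits to the first binding curve, with intensities normalised to sequencing intensity and averaged per sequence, keeping only fits whose variance was below 1,000,000. That curve was imaged on an Illumina GAIIx flowcell, where sequenced aptamer DNA templates with a T7 promoter and ter site had been transcribed in situ by T7 RNA polymerase and halted by GST-Tus (30 minutes, 37°C). Before each image, clusters equilibrated for 30 minutes at room temperature with NELF-E-mOrange at 0.064 to 1000 nM in HEPES binding buffer.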

Row | Variant | Kd
1 | CCCAACGACUGCCGAGCGAGAUUGCGCUUGAGCGCCCCACUGAGGAUGCCCACGGACGAUUGGGGCACGG | 11.9 nM
2 | CCCAACGACUGCCGAGCGAGAUUGCGCUUGAGCGCCCCACUGAGGAUGCCCACGGUCGAUUGGGGCACGG | 8.45 nM
3 | CCCAACGACUGCCGAGCGAGAUUGCGCUAGAGCGCCCCACUGAGGAUGCCCACGGGCGAUUGGGGCACGG | 4.42 nM
4 | CCCAACGACUGCCGAGCGAGAUUGCGCUGGAGCGCCCCACUGAGGAUGCCCACGGGCGAUUGGGGCACGG | 5.84 nM
5 | CCCAACGACUGCCGAGCGAGAUUGCGCUCGAGCGCCCCACUGAGGAUGCCCACGGGCGAUUGGGGCACGG | 4.85 nM
6 | CCCAACGACUGCCGAGCGAGAUUGCGCUUGAACGCCCCACUGAGGAUGCCCACGGGCGAUUGGGGCACGG | 5.64 nM
7 | CCCAACGACUGCCGAGCGAGAUUGCGCUUGAUCGCCCCACUGAGGAUGCCCACGGGCGAUUGGGGCACGG | 6.57 nM
8 | CCCAACGACUGCCGAGCGAGAUUGCGCUUGAGCGCCCCACUAAGGAUGCCCACGGGCGAUUGGGGCACGG | 56 nM
9 | CCCAACGACUGCCGAGCGAGAUUGCGCUUGAGCGCCCCACUGAGGAUGCCCACGGGCGAUUGGAGCACGG | 7.13 nM
10 | CCCAACGACUGCCGAGCGAGAUUGCGCUUGAGCGCCCCACUGAGGAUGCCCACGGGCGAUUGGUGCACGG | 6.61 nM
11 | CCCAACGACUGCCGAGCGAGAUUGCGCUUGAGCGCCCCACUGAGGAUGCCCACGGGCGAUUGGCGCACGG | 5.75 nM
12 | CCCAACGACUGCCGAGCGAGAUUGCACUUGAGCGCCCCACUGAGGAUGCCCACGGGCGAUUGGGGCACGG | 5.08 nM
13 | CCCAACGACUGCCGAGCGAGAUUGCUCUUGAGCGCCCCACUGAGGAUGCCCACGGGCGAUUGGGGCACGG | 6.2 nM
14 | CCCAACGACUGCCGAGCGAGAUUGCGCUUGAGCGCCCCACUGAAGAUGCCCACGGGCGAUUGGGGCACGG | 18.5 nM
15 | CCCAACGACUGCCGAGCGAGAUUGCGCUUGAGCGCCCCACUGAGUAUGCCCACGGGCGAUUGGGGCACGG | 6.64 nM
16 | CCCAACGACUGCCGAGCGAGAUUGCGCUUGAGCGCCCCACUGAGGAUGCCCACGAGCGAUUGGGGCACGG | 11.1 nM
17 | CCCAACGACUGCCGAGCGAGAUUGCGCUUGAGCACCCCACUGAGGAUGCCCACGGGCGAUUGGGGCACGG | 8.56 nM
18 | CCCAACGACUGCCGAGCGAGAUUGCGCUUGAGCGCCCCACAGAGGAUGCCCACGGGCGAUUGGGGCACGG | 92.9 nM
19 | CCCAACGACUGCCGAGCGAGAUUGCGCUUGAGCGCCCCACGGAGGAUGCCCACGGGCGAUUGGGGCACGG | 5.63 nM
20 | CCCAACGACUGCCGAGCGAGAUUGCGCUUGAGCGCCCCACUGAGGAUGCCCACGGGCGACUGGGGCACGG | 12.8 nM

Row | Variant | Kd
21 | CCCAACGACUGCCGAGCGAGAUUGCGCUUGAGCGCCCCACUGAGGAUGCCCACGGGCGAUUGUGGCACGG | 11 nM
22 | CCCAACGACUGCCGAGCGAGAUUGCGCUUGAGCGCCCCACUGAGGAUGCCCACGGGCGAUUGAGGCACGG | 14.3 nM
23 | CCCAACGACUGCCGAGCGAGAUUGCGCUUGAGCGCCCCACUGAGGAUGCCCAUGGGCGAUUGGGGCACGG | 4.2 nM
24 | CCCAACGACUGCCGAGCGAGAUUGCGCUUGAGCGCCCCACUGAGGAUACCCACGGGCGAUUGGGGCACGG | 14.2 nM
25 | CCCAACGACUGCCGAGCGAGAUUGCGCUUAAGCGCCCCACUGAGGAUGCCCACGGGCGAUUGGGGCACGG | 5.17 nM
26 | CCCAACGACUGCCGAGCGAGAUUGCGCUUUAGCGCCCCACUGAGGAUGCCCACGGGCGAUUGGGGCACGG | 7.16 nM
27 | CCCAACGACUGCCGAGCGAGAUUGCGCUUGAGCGCCCCACUGAGGAUGCCCACGGGCGAUUGGGUCACGG | 6 nM
28 | CCCAACGACUGCCGAGCGAGAUUGCGCUUGAGCGCCCCACUGAGGAUGCCCACGGGCGAUUGGGACACGG | 5.2 nM
29 | CCCAACGACUGCCGAGCGAGAUUGCGCUUGAGCGCCCCACUGAGGAUGCCCACGGGCGAUUGGGGUACGG | 5.38 nM
30 | CCCAACGACUGCCGAGCGAGAUUGCGCAUGAGCGCCCCACUGAGGAUGCCCACGGGCGAUUGGGGCACGG | 3.42 nM
31 | CCCAACGACUGCCGAGCGAGAUUGCGCGUGAGCGCCCCACUGAGGAUGCCCACGGGCGAUUGGGGCACGG | 8.97 nM
32 | CCCAACGACUGCCGAGCGAGAUUGCGCCUGAGCGCCCCACUGAGGAUGCCCACGGGCGAUUGGGGCACGG | 12.3 nM
33 | CCCAACGACUGCCGAGCGAGAUUGCGCUUGAGCGCCCCACUGAGGAUGCCCACGGGCGAUUAGGGCACGG | 26.1 nM
34 | CCCAACGACUGCCGAGCGAGAUUGCGCUUGAGCGCCCCACUGAGGAGGCCCACGGGCGAUUGGGGCACGG | 7.22 nM
35 | CCCAACGACUGCCGAGCGAGAUUGCGCUUGAGCGCCCCACUGAGGAAGCCCACGGGCGAUUGGGGCACGG | 13 nM
36 | CCCAACGACUGCCGAGCGAGAUUGCGCUUGAGCGCCCCACUGAGGAUGCCCACGGGUGAUUGGGGCACGG | 6.3 nM
37 | CCCAACGACUGCCGAGCGAGAUUGCGCUUGAGCGCCCCACUGAGGAUGCCCACUGGCGAUUGGGGCACGG | 7.49 nM
38 | CCCAACGACUGCCGAGCGAGAUUGCGCUUGAGCGCCCCACUGAGGAUGCCCACAGGCGAUUGGGGCACGG | 11.9 nM
39 | CCCAACGACUGCCGAGCGAGAUUGCGCUUGAGCGCCCCACUGAGGAUGCCCACGGGCGAUAGGGGCACGG | 34.7 nM
